Measurements: ChEMBL document CHEMBL4513216, “Probing the Open Global Health Chemical Diversity Library for Multistage-Active Starting Points for Next-Generation Antimalarials” (ACS Infect Dis, 2020)

Assay: Toxicity liver stage against HepG2, at 10uM
Type: cell-based
Parameters: test concentration 10 uM, cell line HepG2-A16-CD81EGFP
Conditions: human, HepG2-A16-CD81EGFP cells; read-out: INHIBITION
In short: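 Uninfected HepG2-A16-CD81EGFP cells, 3 × 10^3 per well, 1536-well, plated on prespotted compound at 10 μM final, parasite-free screening media added to match infected plates; puromycin 10 μM positive, DMSO 0.5% negative; run in parallel with 48 h PbLuc assay at 37 °C, 5% CO2; viability by CellTiter-Glo luminescence, normalized to controls.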

Row | Structure (SMILES) | cytotoxicity at 10 µM [%]
1 | CN1CCC(N2CCOC[C@H]2c2nc(-c3ccncc3)c[nH]2)CC1 | -5.15
2 | CC(=O)Nc1ccc2c(c1)nc1n2[C@@H](CNCc2ccccc2)COC1 | -10.2
3 | CN(C[C@H]1CN2CC[C@H]1C[C@@H]2CNC(=O)c1ccco1)c1ccccc1 | -0.947
4 | COc1ccccc1-c1nnc([C@H]2CCN(C(=O)C3CC3)C2)o1 | 0.734
5 | Cc1ccc(-c2noc([C@@H]3Cc4nc[nH]c4CN3)n2)cc1 | 0.676
6 | COCC(=O)Nc1ccc(-c2noc([C@@H]3CCCN3C(C)C)n2)cn1 | 0.994
7 | CCCNC(=O)Nc1ccc2c(c1)N(S(=O)(=O)CC)CC2 | 1.97
8 | CNC(=O)[C@@H]1[C@@H](OC(=O)Nc2ccccc2)C(=O)N(C)C12CCNCC2 | 6.38
9 | Cc1nnc(SCC(=O)Nc2csc3nc(=O)c(C)nn23)s1 | 10.8
10 | O=S1(=O)CCC(S(=O)(=O)c2cccc(S(=O)(=O)N3CCCC3)c2)C1 (configuration not stated) | 3.45
11 | CS(=O)(=O)N1CCC(C(=O)N2CCC(Cn3cccn3)CC2)CC1 | -10.2
12 | O=C(Nc1ccc(CC(=O)N2CCCC2)cc1)NC1CC1 | -2.16
13 | COc1cc(NC(=O)NCc2cc(C)oc2C)cc(OC)c1 | 5.24
14 | O=C(NCC1(O)CCc2ccccc2C1)c1cccs1 (configuration not stated) | 13.8
15 | CN(C)CCOCc1nnc2n1CCN(c1cnccn1)CC2 | 5.62
16 | CN(C)c1ncnc2c1CCN(c1ccccc1)CC2 | 13.4
17 | CN1CCCN(C(=O)c2nc3c(s2)CCCN3CC2CC2)CC1 | 10
18 | Cn1cnc(S(=O)(=O)N2CCO[C@H]3[C@@H](OCC4CC4)CC[C@@H]32)c1 | 7.74
19 | O=C(c1c2c(N3CCCC3)ncnc2n2ccccc12)N1CCOCC1 | 9.49
20 | CCCN1CCC2(Cc3ccccc3NC2=O)C1 (configuration not stated) | 14.5
21 | CSc1ccc(-n2nnc(C(=O)O)c2-c2ccccn2)cc1 | -3.01
22 | O=C1CC(c2ccc(Cl)c(Cl)c2)c2c(n3ccsc3nc2=O)N1 (configuration not stated) | -0.839
23 | Cc1nn(-c2ccccc2)c2c1c(C(F)F)cc(=O)n2CC(=O)O | 7.73

Row | Structure (SMILES) | cytotoxicity at 10 µM [%]
24 | CCCn1c(N2CCCCC2)nc2c(C)nn(C)c2c1=O | 11.8
25 | O=C(NCCCO)C1(CC2CC(c3ccc(F)cc3)=NO2)CCOCC1 (configuration not stated) | 1.41
26 | CN1CCN([C@@H]2CN(C(=O)c3cc4ccc(F)cc4[nH]3)C[C@H]2O)CC1 | -10.4
27 | COc1cc(CCC(=O)N2CCC(c3cnccn3)CC2)on1 | 3.1
28 | Cc1ccc(S(=O)(=O)N2CC[C@@H]3C[C@H](NC(=O)c4[nH]ncc4Br)[C@@H]32)cc1 | 4.49
29 | c1cnc(Nc2cc(CCC3CCNCC3)ccn2)cn1 | 55.7
30 | O=C(CO)N1CCC(CCc2ccnc(Nc3cnccn3)c2)CC1 | -0.459
31 | Cc1nn(C)cc1CN1CCCC(n2c(=O)oc3ccc(Cl)cc32)C1 (configuration not stated) | 4.88
32 | CCN(CC)C(=O)CN1CCCC(c2nc(C)c3c(n2)N(C)CCC3)C1 (configuration not stated) | 10.2
33 | CC(c1ccccc1F)N(C(=O)CSCC(N)=O)C1CC1 (configuration not stated) | -54.9
34 | Cc1nc(CNC(=O)CCCc2cccs2)no1 | -46.8
35 | O=C(NCc1cccnc1)Nc1ccn(CC(F)F)n1 | 1.68
36 | CNC(=O)C1CCCCN1C(=O)c1csc(-c2ccc(C)cc2)n1 (configuration not stated) | 11.6
37 | CCN(CC)C(=O)NC(C)c1ccc(Oc2cccnc2)c(F)c1 (configuration not stated) | 17.4
38 | Cc1cc(C)n(C2CN(CCC(=O)NCCc3ccccc3)C2)n1 | 11.8
39 | CC(=O)N1CCC(NC(=O)c2ccccc2-n2cnnn2)CC1 | 6.87
40 | Cc1cscc1-c1nc(C2CCOC2)no1 (configuration not stated) | 8.4
41 | CSc1cc2c(cc1NC(=O)NCC(=O)N(C)C)OCCO2 | -5.87
42 | CNS(=O)(=O)c1cccc(C(C)NCc2ccsc2)c1 (configuration not stated) | 2.45
43 | Cc1nc(CN2CCc3cnc(C(C)C)nc3C2)oc1C | 0.479
44 | CN(Cc1cccc(Cl)c1)C(=O)Cn1nc(-c2ccc(F)cc2)oc1=O | -19.9
45 | N#Cc1cccnc1NCc1cccc(C(=O)NCC2CCCCO2)c1 (configuration not stated) | 5
46 | Cc1nn(CC(=O)Nc2ccc(F)cc2)c(N)c1C#N | 13.3

Row | Structure (SMILES) | cytotoxicity at 10 µM [%]
47 | CC(C)OCCS(=O)(=O)c1nccn1-c1cccc(F)c1 | -3.3
48 | NS(=O)(=O)CCN(CCc1cccc(F)c1)C1CCCC1 | -6.08
49 | COCCN(CCOC)C(=O)c1cc(F)cc2[nH]cnc12 | -8
50 | Cn1ncc2cnn(CC(O)COc3cccc4[nH]ccc34)c2c1=O (configuration not stated) | 13.2
51 | CN(C)CCCN(CCC#N)C(=O)Nc1ccc2[nH]ccc2c1 | -52.4
52 | O=C(c1ncoc1-c1ccco1)N1CCCN(c2nccs2)CC1 | 2.99
53 | CCNC(=O)COc1ccccc1N1CCCC(C)C1 (configuration not stated) | 8.06
54 | CCOCc1ccccc1NC(=O)NC1CCN(c2ccccc2)C1 (configuration not stated) | -6.31
55 | CCN(C(=O)CCn1cccn1)C1CC1 | -6.16
56 | Cc1ccc(NC(C)C(=O)NCc2cccs2)cc1C (configuration not stated) | -16.4
57 | CC(C)(C)NC(=O)C1CSCN1S(=O)(=O)c1cccc(F)c1 (configuration not stated) | -16.7
58 | CC(C)S(=O)(=O)NCC1CCCN(C(=O)c2ccc3c(c2)OCCO3)C1 (configuration not stated) | -35.2
59 | CC(C)c1ncc(CN2C[C@@H](CN3CCC(O)CC3)[C@@H](CO)C2)cn1 | -7.79
60 | Cc1nc(C)c(C)c(N(C)CCCc2nccn2C)n1 | 8.52
61 | CCc1c(C)nn(CC(=O)NC(C(=O)O)c2c(C)n[nH]c2C)c1C (configuration not stated) | 5.79
62 | CN1CCN(c2ncccn2)CC12CCC(=O)N(CC1CC1)CC2 (configuration not stated) | 2.6
63 | Cc1ccc(C(=O)N(Cc2cccnc2)C[C@@H]2CCC(=O)N2)s1 | -77.9
64 | COc1cccc(CC2CN(C3CCCCC3)CCO2)c1 (configuration not stated) | -11.9
65 | CC(=O)c1ccc(N2CCN(C(=O)c3cc(C(C)C)nn3C)CC2)cc1 | 11
66 | CNc1nc(C(=O)N2CCC3(CCCN(CCOC)C3=O)C2)cs1 (configuration not stated) | 7.55
67 | CCN(Cc1noc(CC(C)C)n1)Cc1ncccc1C(=O)O | -37.2
68 | O=c1[nH]cnc2c1CCN(S(=O)(=O)c1ccc(Cl)cc1)C2 | -1.68
69 | OC1(CNCCN2CCc3ccccc32)CNCCOC1 (configuration not stated) | 10.7

Row | Structure (SMILES) | cytotoxicity at 10 µM [%]
70 | O=C(O)C1CN(Cc2cnc(C3CCCCC3)nc2)CCO1 (configuration not stated) | -6.08
71 | CC(c1ccon1)N(C)Cc1cc(O)c2cc(F)ccc2n1 (configuration not stated) | 5.5
72 | COc1ccc(CN2CCC3(CCCN(C)C3=O)C2)c(Cl)c1OC (configuration not stated) | -1.24
73 | COCCCC1(CO)CCCN(C(=O)c2cnc3c(c2)CCCC3)C1 (configuration not stated) | -50.2
74 | CCNc1ncc(-c2cc(-c3ccn(C)c3)nc(N)c2C#N)cn1 | 7.14
75 | Cc1nc2ccccc2nc1CN1CCn2nc(CCC(=O)O)cc2C1 | -3.43
76 | CCc1c(C)nc(C)nc1N1CCC(NCCSc2nnnn2C)CC1 | -15.9
77 | CN(CCc1ccccn1)c1cc(N2CCCCC2)ncn1 | 3.61
78 | O=S(=O)(Cc1ccccc1F)NCCCN1CCCCC1 | 17.3
79 | CCOc1ccccc1OC1CCN(Cc2ccn(C)c(=O)c2)CC1 | 3.91
80 | CC(C)C(NC(=O)NCCNc1cnccn1)c1cccs1 (configuration not stated) | 0.0264
81 | Cc1cc(C)n(CC2CN(CC(=O)NC3CCOCC3)CCO2)n1 (configuration not stated) | -11.1
82 | COc1cc(CCC(=O)NCC2CC2)ccc1OCC(F)(F)F | -4.81
83 | O=C(c1ccco1)N1CCCC(c2cc(C(F)(F)F)[nH]n2)C1 (configuration not stated) | -16.1
84 | CCc1nc(CN(C(C)=O)C2CCN(CCc3cccs3)C2)no1 (configuration not stated) | -4.62
85 | O=C(CN1CCCC1Cn1cncn1)NCCOc1ccccc1 (configuration not stated) | -7.52
86 | CCn1ccnc1CN1CCN(Cc2cc(C#N)ccc2F)CC1 | -7.19
87 | NC(=O)c1cccc(OCC(=O)N2CCCC(n3ccnc3)C2)c1 (configuration not stated) | -9.37
88 | CCn1c(C)nnc1CN(C)C1CCN(Cc2nnc(C3CC3)o2)C1 (configuration not stated) | -11.6
89 | CCN(CC1CCOC1)C(=O)Nc1ccc(N2CCOCC2)nc1 (configuration not stated) | -2.45
90 | CC(C(=O)NCC(F)(F)F)N1CCC(N2CCN(C)C2=O)CC1 (configuration not stated) | 5.11
91 | COc1ccccc1C(O)CNC(=O)Nc1ccccn1 (configuration not stated) | -11.9
92 | COc1ccc(CCNC2CCCN(Cc3noc(C)n3)C2)cc1 (configuration not stated) | -5.98

Row | Structure (SMILES) | cytotoxicity at 10 µM [%]
93 | CCc1nc(CN(C)C2CCN(CCC(=O)N3CCCCC3)C2)no1 (configuration not stated) | -13.4
94 | Cn1cc(C(=O)NCc2ccc(N3CCCC3)nc2)ccc1=O | -3.72
95 | Cc1cc(C2CCCN2C(=O)NCc2c(C)cc(C)[nH]c2=O)on1 (configuration not stated) | -9.54
96 | O=C(c1cc(C2CC2)[nH]n1)N1CCN(Cc2ccsc2)CC1 | -9.04
97 | Cc1ccc(S(=O)(=O)N2CCOc3ccccc32)cc1C(N)=O | 7.91
98 | Cc1nccn1C1CCCN(C(=O)COCC(F)(F)F)C1 (configuration not stated) | -12.1
99 | O=C(c1ccc(-n2ccnc2)nc1)N1CCCC(n2cccn2)C1 (configuration not stated) | -5.13
100 | Cc1nc(C2CCCN(C(=O)c3ccco3)C2)no1 (configuration not stated) | 0.529
101 | c1ccc(-n2ccc(CN3CCCC3Cn3cccn3)n2)cc1 (configuration not stated) | -2.48
102 | Cc1cc(C)n(CC2CN(Cc3nc(-c4ccco4)no3)CCO2)n1 (configuration not stated) | -6.58
103 | CCN(Cc1cccc2c1OCO2)C(=O)NC1CC1 | -9.48
104 | Cc1ncc(CNCC2CCCN2c2cccnn2)s1 (configuration not stated) | 1.97
105 | O=C(Cc1ccc2c(c1)OCCO2)N1CCCC(n2cccn2)C1 (configuration not stated) | 7
106 | CCN1c2ccc(-c3cncn3CCCn3ccnc3C)cc2CC1C (configuration not stated) | -1.25
107 | CN(Cc1cccc2cccnc12)C1CCS(=O)(=O)C1 (configuration not stated) | -0.237
108 | Cn1ccnc1C(=O)N1CCC2(CCCN2CC2CC2)CC1 | 8.31
109 | CCOc1ncnc2c1CCN(Cc1cccs1)CC2 | 10.2
110 | O=C(N1CCOCC1)[C@@]12CCO[C@@H]1CCN(Cc1ccccc1F)C2 | 2.99
111 | CCc1cnc(N2CCc3ncnc(N4CCN(C)CC4)c3CC2)nc1 | -1.13
112 | O=C1CCCC2=C1C(c1ccco1)C1C(=O)NN=C1N2 (configuration not stated) | 2.1
